# This is a sample that favours compounds with a hit; in the whole collection about 2.6% have one here.
# ABHD4 inh – inhibitors of mouse ABHD4; AID 720543; Q8VD66; inhibition, % at 8.92 µM; actives 0.54% (n = 370,000); purified mABHD4, FP-Rh probe fluorescence polarization;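 active means inhibition exceeding the mean over every tested compound plus 3 SD, cut at about 30% in these data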;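 further: 0% = plate median of compound wells and 100% = S159A mutant with DMSO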
#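 system = mouse ABHD4 enzyme, wild type | medium = HEPES pH 7.0, NaCl, Pluronic buffer | also added = FP-Rh probe | incubation = Enzyme–compound pre-incubation 45 min, then probe 60 min, both 25 °C | technique = fluorescence polarization, excitation 525 nm, emission 598 nm, BODIPY TMR filters | controls = S159A mutant high control, sample median low control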
# HTRA1 inh – inhibitors of human serine peptidase HTRA1; Q92743; recombinant HTRA1, FP-rhodamine activity-based probe, fluorescence polarization; inhibition, % at 5.96 µM; actives 0.5% (n = 340,000); in the data active means inhibition above about 36%;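 further: 0% = enzyme with DMSO and 100% = wells lacking enzyme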
# PRMT1 FP inh – blocks human protein arginine methyltransferase 1 | Q99873 | recombinant PRMT1, activity-based probe fluorescence polarization | inhibition, % at 2.79 µM | actives 1.3% (n = 370,000) | AID 652257;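 active means inhibition above about 21% made by adding two undisclosed values, limit read from the data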
# TCR-CD3 inh – human TCR-CD3 binding inhibition. actives 0.37% (n = 360,000). TAMRA-labeled TCR probe fluorescence, biochemical. inhibition, % at 9.4 µM; in the data active means inhibition above about 19%;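 further: recombinant mutant TCR 2C K166C tagged with TAMRA read by polarization; 0% = receptor in buffer alone and 100% = receptor with positive control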
# SIAE primary – blocks human sialic acid acetylesterase | inhibition, % at 9.66 µM | SIAE FP-Rh probe binding, fluorescence polarization | actives 0.69% (n = 370,000);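 active means inhibition above a cutoff: mean of compounds within the control limits plus 3 SD of those, cut at about 17% in these data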;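 further: 0% = plate median of compound wells and 100% = probe without SIAE protein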
# Target sequence (Q9HAT2 whole entry, looked up): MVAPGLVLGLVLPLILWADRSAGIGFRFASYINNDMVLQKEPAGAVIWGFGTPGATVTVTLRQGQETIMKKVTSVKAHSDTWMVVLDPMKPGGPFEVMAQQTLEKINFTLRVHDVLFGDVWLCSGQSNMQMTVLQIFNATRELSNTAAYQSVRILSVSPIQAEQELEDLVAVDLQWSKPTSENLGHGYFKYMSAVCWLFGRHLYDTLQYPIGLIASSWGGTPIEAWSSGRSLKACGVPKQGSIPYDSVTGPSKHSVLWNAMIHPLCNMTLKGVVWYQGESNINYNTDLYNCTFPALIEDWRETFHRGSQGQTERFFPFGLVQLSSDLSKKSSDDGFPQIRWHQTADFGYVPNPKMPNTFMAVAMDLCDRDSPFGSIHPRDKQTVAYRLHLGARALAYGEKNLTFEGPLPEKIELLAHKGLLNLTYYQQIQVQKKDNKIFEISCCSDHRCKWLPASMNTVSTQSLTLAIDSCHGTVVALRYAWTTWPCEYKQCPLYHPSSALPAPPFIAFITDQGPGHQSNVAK
# PRMT1 inh conf – PRMT1 (human) inhibition, FP confirmation; shares compounds with PRMT1 FP inh; recombinant His-PRMT1, activity-based probe fluorescence polarization; actives 42% (n = 3,300); inhibition, % at 2.79 µM;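 active means mean inhibition across replicates above the hit cutoff derived for the earlier primary screen, cut at about 22% in these data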
# Active calls of the source: *; . = no result shown.
SMILES,ABHD4 inh,HTRA1 inh,PRMT1 FP inh,TCR-CD3 inh,SIAE primary,PRMT1 inh conf
COC(=O)c1cc(OCC(=O)Nc2ccc3c(c2)CCC3)cc(C(=O)OC)c1,10,-6,4,7,-4,.
Cc1ccc(NCCN(C)C)c2c(=O)c3cc(O)ccc3sc12,18,21,1,0,13,.
Cc1ccc(-c2cc(C(=O)N(C)CC(=O)Nc3ccccc3Br)c3ccccc3n2)o1,3,-26,30*,-1,1,39*
O=C(O)c1ccc2ncsc2c1,2,7,25*,-1,2,13
O=C(O)c1ccccc1NS(=O)(=O)c1cccc(-n2sc3ccccc3c2=O)c1,3,-1,94*,0,-21,93*
CN1CCc2nc(SCC(=O)Nc3cccc(F)c3)c(C#N)c(-c3cccs3)c2C1,5,-5,65*,6,-8,23*
CSCCC(NC(=O)COc1ccccc1)C(=O)NCC1COc2ccccc2O1 (stereo unspecified),6,-2,3,2,7,.
CC(OC(=O)c1ccc(Cl)c([N+](=O)[O-])c1)C(=O)N1CCN(Cc2ccccc2)CC1 (stereo unspecified),-1,6,-1,-2,-2,.
CN1CCS/C1=C/C=C1\SC(=S)N(CC(=O)O)C1=O,-10,-5,-78,4,1,.
CCOC(=O)c1c(-c2ccc(C)o2)csc1NC(=S)NC(=O)c1ccc(F)cc1,-6,-7,4,7,-2,.
COc1ccccc1N1CSC2=C(C#N)C(c3ccc(SC)cc3)CC(=O)N2C1 (stereo unspecified),31*,1,39*,6,-17,64*
Cc1ccccc1NS(=O)(=O)c1ccc(F)cc1,-10,-4,4,-2,-8,.
CN(C)c1ccc2nc3c(=O)[nH]c(=O)nc-3n(CC(O)C(O)C(O)CO)c2c1 (stereo unspecified),-176,-235,80*,-54,-278,55*
C[C@@H](NC(=O)[C@H]1O[C@@H](n2cnc3c(N)ncnc32)[C@H](O)[C@@H]1O)c1cccc2ccccc12,1,.,-4,1,0,.
CN(CC(=O)Nc1c(Cl)cccc1Cl)C(=O)CCC(=O)c1ccccc1,-9,0,-3,-3,3,.
COC(=O)c1ccc(NC(=O)c2nc(S(=O)(=O)Cc3cccc(C)c3)ncc2Cl)cc1,-12,-18,52*,0,-4,38*
CCOc1ccc(N2C(=O)CC(NCc3ccc(S(N)(=O)=O)cc3)C2=O)cc1 (stereo unspecified),6,-4,5,7,11,.
c1cc2c(cc1NC1CCCCCC1)OCO2,20,33,35*,-4,11,32*
O=C(Nc1ccc(S(=O)(=O)NC2=NCCCCC2)cc1)c1cccs1,-3,-11,70*,-8,6,-4
CCN1CCN(c2oc(-c3ccccc3)nc2S(=O)(=O)c2ccc(C)cc2)CC1,5,-14,4,2,4,.
Cc1cc(Br)cn2c(Cc3cccc(Cl)c3)c(-c3ccco3)nc12,14,.,44*,7,-7,18
CCO/C=C1\SC(=S)N(c2ccc(Cl)cc2)C1=O,-59,-15,10,-32,-61,.
Cc1cc(C(=O)CCC(=O)N(C)CC(=O)Nc2c(Cl)cccc2Cl)c(C)s1,3,-3,28*,5,4,1
C=CCCC(=O)N(Cc1ccccc1)c1ccccc1C(=O)Nc1cc(OC)ccc1OC,-3,.,-1,.,3,.
Cc1nc2cc(C(=O)O)ccc2n1-c1ccccc1,2,1,1,1,-3,.
SMILES,ABHD4 inh,HTRA1 inh,PRMT1 FP inh,TCR-CD3 inh,SIAE primary,PRMT1 inh conf
Cc1cc(=S)nc(-c2ccccn2)[nH]1,3,10,33*,-11,9,12
COc1ccc(N2C(=O)CC(Sc3n[nH]c(-c4cccc(C)c4)n3)C2=O)cc1 (stereo unspecified),3,.,44*,-1,-2,60*
COc1ccc(C)cc1N(CC(=O)NCCSCc1cccc(Cl)c1)S(C)(=O)=O,-1,-9,-2,4,9,.
O=C(NCc1n[nH]c(=S)n1-c1cccc(C(F)(F)F)c1)c1ccc(S(=O)(=O)N2CCCC2)cc1,-8,-7,9,-6,0,.
C/C(=N\Nc1ccc(Cl)c(C(=O)O)c1)c1cccs1,7,2,17,0,-3,.
CCCCC(=O)Nc1nc(C)c(-c2csc(Nc3ccccc3OC)n2)s1,-11,0,17,-15,-8,.
COc1cccc2c(SCC(=O)N/N=C/c3ccc(O)cc3O)cc(C)nc12,-3,-3,46*,10,-2,0
CC(C)C(NC(=O)c1ccccc1)C(=O)N1CCCCCC1 (stereo unspecified),-4,1,-3,-13,1,.
Cc1ccc2nc(-c3ccc(NC(=O)CSc4nnc(-c5ccccc5)n4Cc4ccco4)cc3)sc2c1,-42,.,25*,.,-50,19
CCc1c(-c2cccc(OC)c2)ncn1CCc1ccccc1OC,-4,.,5,-1,-1,.
COc1ccccc1N1C(=N)S/C(=C\c2ccc(-c3ccccc3C(=O)O)o2)C1=O,12,-2,3,-1,1,.
C=CCNC(=O)c1cc2c(=O)n3ccccc3nc2s1,10,4,-1,8,-1,.
O=C1CSC(=S)N1/N=C/c1cccnc1,11,-1,48*,-6,9,8
COc1ccc(N2C(=O)CC(NCc3cccc(F)c3)C2=O)cc1 (stereo unspecified),7,5,55*,2,5,5
O=C(C1CCN(C2CC(=O)N(c3cccc(Cl)c3)C2=O)CC1)N1CCCC1 (stereo unspecified),4,0,30*,6,2,4
Cc1ccc([C@@H]2[C@@H]3C(=O)N(c4ccccc4)C(=O)[C@@H]3[C@]3(C)C(=O)N(CC4CC4)CC(=O)N23)o1,8,1,0,1,-5,.
Cc1cccc(C)c1NC(=O)/C(=C/c1ccco1)c1ccccc1,3,0,26*,0,-5,4
COc1ccc(NC(=O)CSc2ccc(-c3ccco3)nn2)cc1,19,-5,37*,8,12,54*
Cc1ccc(Cn2c(=S)[nH]c3ccc(N4CCOCC4)cc3c2=O)o1,12,14,69*,3,6,61*
O=C(COC(=O)c1cc(-c2ccco2)nc2ccccc12)NCc1ccc2c(c1)OCO2,1,-27,35*,1,6,19
CCC(C)(C)n1nnnc1C(c1ccc2ncccc2c1)N1CCN(c2ccc(O)cc2)CC1 (stereo unspecified),18,11,27*,-3,2,2
O=C(COC(=O)c1ccc2ncsc2c1)Nc1cccc(Cl)c1,-23,-29,33*,-10,-18,2
